This passage reports IC50 and inhibition results from ChEMBL document CHEMBL2086320, “New synthetic inhibitors of fatty acid synthase with anticancer activity” (J Med Chem, 2012).

One assay relates to SK-BR-3. As to the kind of experiment: Cytotoxicity against human SKBR3 cells after 48 hrs by MTT assay. The class given is functional, cell-based. As to conditions: SK-BR-3, 48 h. The essentials: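 MTT colorimetric assay: cells seeded at 5 or 7 x 10³ cells/well, attached overnight, then given fresh medium with a range of compound concentrations for 48 h at 37 °C, 5% CO2. MTT added for 3 h, formazan dissolved in DMSO, absorbance read at 570 or 540 nm. IC50 as mean±SEM from at least two independent experiments in duplicate or triplicate.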

Assay [1] addresses Fatty acid synthase (Homo sapiens) (UniProt P49327). As to the kind of experiment: Inhibition of FASN in human SK-BR-3 cells assessed as oxidation of NADPH at 5 uM after 24 hrs by Spectrophotometric analysis relative to control. The class given is cell-based.
Assay [2] shares this target. As to the kind of experiment: Inhibition of FASN in human SK-BR-3 cells assessed as oxidation of NADPH at 78 uM after 24 hrs by Spectrophotometric analysis relative to control. It counts as cell-based.
For assay [3] the target is unchanged. The assay can be described thus: Inhibition of FASN in human SK-BR-3 cells assessed as oxidation of NADPH at 31 uM after 24 hrs by Spectrophotometric analysis relative to control. The class given is cell-based.
Assay [4] shares this target. The assay can be described thus: Inhibition of FASN in human SK-BR-3 cells assessed as oxidation of NADPH at 42 uM after 24 hrs by Spectrophotometric analysis relative to control. It counts as cell-based.
For assay [5] the target is unchanged. As to the kind of experiment: Inhibition of FASN in human SK-BR-3 cells assessed as oxidation of NADPH at 23 uM after 24 hrs by Spectrophotometric analysis relative to control. It counts as cell-based.
For assay [6] the target is unchanged. As to the kind of experiment: Inhibition of FASN in human SK-BR-3 cells assessed as oxidation of NADPH at 25 uM after 24 hrs by Spectrophotometric analysis relative to control. It counts as cell-based.
Assay [7] has the same target. As to the kind of experiment: Inhibition of FASN in human SK-BR-3 cells assessed as oxidation of NADPH at 17 uM after 24 hrs by Spectrophotometric analysis relative to control. The class given is cell-based.
Assay [8] has the same target. As to the kind of experiment: Inhibition of FASN in human SK-BR-3 cells assessed as oxidation of NADPH at 26 uM after 24 hrs by Spectrophotometric analysis relative to control. It counts as cell-based.
For assay [9] the target is unchanged. As to the kind of experiment: Inhibition of FASN in human SK-BR-3 cells assessed as oxidation of NADPH at 22 uM after 24 hrs by Spectrophotometric analysis relative to control. It counts as cell-based.
The target of assay [10] is Receptor tyrosine-protein kinase erbB-2 (Homo sapiens) (UniProt P04626). The assay can be described thus: Inhibition of HER2 phosphorylation in human SK-BR-3 cells after 6 hrs by Western blot analysis. The class given is cell-based. As to conditions: concentration not given here. A digest of the protocol:
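SK-Br3 cells treated for 6, 12 or 24 h, harvested with trypsin-EDTA, lysed in Tris-HCl pH 7.5/EDTA/NaCl/PMSF buffer at 4 °C. Equal protein run on 3-8% SDS-PAGE and transferred to nitrocellulose. Membranes probed overnight at 4 °C with anti-phospho-HER2 mouse monoclonal, then peroxidase secondary and chemiluminescence. Re-probed for β-actin as loading control. Gels are representative of at least two independent experiments.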
For orientation: A western blot detects proteins with antibodies after separation by electrophoresis.

The target of assay [11] is Fatty acid synthase (Homo sapiens) (UniProt P49327). As to the kind of experiment: Inhibition of FASN in human SK-BR-3 cells assessed as oxidation of NADPH at 36 uM after 24 hrs by Spectrophotometric analysis relative to control. It counts as cell-based.
For assay [12] the target is unchanged. The assay can be described thus: Inhibition of FASN in human SK-BR-3 cells assessed as oxidation of NADPH at 41 uM after 24 hrs by Spectrophotometric analysis relative to control. The class given is cell-based.
For assay [13] the target is unchanged. As to the kind of experiment: Inhibition of FASN in human SK-BR-3 cells assessed as oxidation of NADPH at 39 uM after 24 hrs by Spectrophotometric analysis relative to control. The class given is cell-based.
Assay [14] shares this target. As to the kind of experiment: Inhibition of FASN in human SK-BR-3 cells assessed as oxidation of NADPH at 76 uM after 24 hrs by Spectrophotometric analysis relative to control. The class given is cell-based.
Assay [15] shares this target. As to the kind of experiment: Inhibition of FASN in human SK-BR-3 cells assessed as oxidation of NADPH at 8 uM after 24 hrs by Spectrophotometric analysis relative to control. It counts as cell-based.
Assay [16] has the same target. The assay can be described thus: Inhibition of FASN in human SK-BR-3 cells assessed as oxidation of NADPH at 47 uM after 24 hrs by Spectrophotometric analysis relative to control. The class given is cell-based.
Assay [17] shares this target. The assay can be described thus: Inhibition of FASN in human SK-BR-3 cells assessed as oxidation of NADPH at 28 uM after 24 hrs by Spectrophotometric analysis relative to control. The class given is cell-based.

The source made the active and inactive calls. The rule behind the calls is not given here.

Sequence of Fatty acid synthase (Homo sapiens) (P49327 whole entry, looked up): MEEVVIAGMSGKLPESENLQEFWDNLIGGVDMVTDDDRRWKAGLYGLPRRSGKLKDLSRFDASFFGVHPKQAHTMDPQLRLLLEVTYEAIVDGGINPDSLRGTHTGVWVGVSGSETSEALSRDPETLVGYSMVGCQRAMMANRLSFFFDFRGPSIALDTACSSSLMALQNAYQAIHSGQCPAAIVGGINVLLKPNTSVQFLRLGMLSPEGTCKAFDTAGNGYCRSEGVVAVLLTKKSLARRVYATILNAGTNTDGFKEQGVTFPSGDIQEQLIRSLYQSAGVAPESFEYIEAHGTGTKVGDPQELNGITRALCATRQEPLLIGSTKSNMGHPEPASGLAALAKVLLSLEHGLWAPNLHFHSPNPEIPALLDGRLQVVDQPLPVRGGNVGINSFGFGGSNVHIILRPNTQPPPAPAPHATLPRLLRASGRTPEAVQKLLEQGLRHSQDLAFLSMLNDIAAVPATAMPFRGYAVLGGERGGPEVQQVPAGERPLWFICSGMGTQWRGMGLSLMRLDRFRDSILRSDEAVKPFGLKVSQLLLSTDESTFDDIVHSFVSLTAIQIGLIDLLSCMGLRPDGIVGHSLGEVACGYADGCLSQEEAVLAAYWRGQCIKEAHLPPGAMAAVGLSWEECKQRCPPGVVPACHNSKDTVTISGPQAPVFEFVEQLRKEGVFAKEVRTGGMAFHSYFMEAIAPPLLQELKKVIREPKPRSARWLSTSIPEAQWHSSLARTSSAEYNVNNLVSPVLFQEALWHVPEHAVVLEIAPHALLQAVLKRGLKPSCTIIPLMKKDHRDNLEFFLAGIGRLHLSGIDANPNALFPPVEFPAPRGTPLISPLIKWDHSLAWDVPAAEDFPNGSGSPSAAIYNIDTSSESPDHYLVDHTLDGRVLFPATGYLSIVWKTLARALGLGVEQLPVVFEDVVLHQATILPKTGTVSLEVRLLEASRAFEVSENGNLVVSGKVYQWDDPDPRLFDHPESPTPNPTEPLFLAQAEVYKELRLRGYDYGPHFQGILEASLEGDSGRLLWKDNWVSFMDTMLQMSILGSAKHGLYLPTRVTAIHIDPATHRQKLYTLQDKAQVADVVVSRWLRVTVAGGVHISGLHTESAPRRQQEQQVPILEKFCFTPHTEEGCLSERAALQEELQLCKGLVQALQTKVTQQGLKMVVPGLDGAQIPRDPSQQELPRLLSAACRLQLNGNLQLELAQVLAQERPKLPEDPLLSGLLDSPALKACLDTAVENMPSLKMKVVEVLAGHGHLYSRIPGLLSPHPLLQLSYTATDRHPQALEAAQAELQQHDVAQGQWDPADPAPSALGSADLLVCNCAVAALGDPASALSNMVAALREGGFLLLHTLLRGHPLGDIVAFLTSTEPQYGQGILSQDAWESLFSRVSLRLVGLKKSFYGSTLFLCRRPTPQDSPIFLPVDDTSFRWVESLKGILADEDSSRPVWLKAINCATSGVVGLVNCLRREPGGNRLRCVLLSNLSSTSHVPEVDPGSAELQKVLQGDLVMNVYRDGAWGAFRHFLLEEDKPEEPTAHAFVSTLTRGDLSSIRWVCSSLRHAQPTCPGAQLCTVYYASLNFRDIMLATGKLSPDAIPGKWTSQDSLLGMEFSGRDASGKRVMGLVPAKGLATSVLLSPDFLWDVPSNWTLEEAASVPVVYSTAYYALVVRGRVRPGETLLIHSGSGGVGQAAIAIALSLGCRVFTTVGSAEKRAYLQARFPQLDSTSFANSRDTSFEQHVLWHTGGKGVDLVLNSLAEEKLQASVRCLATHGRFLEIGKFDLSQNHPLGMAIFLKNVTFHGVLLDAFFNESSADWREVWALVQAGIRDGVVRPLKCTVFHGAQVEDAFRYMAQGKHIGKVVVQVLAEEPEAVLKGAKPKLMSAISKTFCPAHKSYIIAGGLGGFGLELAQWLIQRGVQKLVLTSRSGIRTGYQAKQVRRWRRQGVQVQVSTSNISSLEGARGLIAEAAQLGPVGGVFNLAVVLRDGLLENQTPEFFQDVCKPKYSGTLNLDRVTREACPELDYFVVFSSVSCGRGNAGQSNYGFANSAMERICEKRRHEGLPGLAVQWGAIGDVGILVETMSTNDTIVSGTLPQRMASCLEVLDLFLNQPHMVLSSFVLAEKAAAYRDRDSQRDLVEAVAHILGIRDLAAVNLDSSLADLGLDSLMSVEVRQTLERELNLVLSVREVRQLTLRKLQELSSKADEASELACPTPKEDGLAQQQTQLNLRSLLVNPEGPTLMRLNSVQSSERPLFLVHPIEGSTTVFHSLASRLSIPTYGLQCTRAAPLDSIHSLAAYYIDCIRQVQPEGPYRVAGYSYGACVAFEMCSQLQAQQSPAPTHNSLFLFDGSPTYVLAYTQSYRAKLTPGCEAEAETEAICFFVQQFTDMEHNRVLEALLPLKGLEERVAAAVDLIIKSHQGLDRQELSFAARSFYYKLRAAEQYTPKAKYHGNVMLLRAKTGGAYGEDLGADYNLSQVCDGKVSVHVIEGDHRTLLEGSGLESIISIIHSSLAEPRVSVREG
Sequence of Receptor tyrosine-protein kinase erbB-2 (Homo sapiens) (P04626 whole entry): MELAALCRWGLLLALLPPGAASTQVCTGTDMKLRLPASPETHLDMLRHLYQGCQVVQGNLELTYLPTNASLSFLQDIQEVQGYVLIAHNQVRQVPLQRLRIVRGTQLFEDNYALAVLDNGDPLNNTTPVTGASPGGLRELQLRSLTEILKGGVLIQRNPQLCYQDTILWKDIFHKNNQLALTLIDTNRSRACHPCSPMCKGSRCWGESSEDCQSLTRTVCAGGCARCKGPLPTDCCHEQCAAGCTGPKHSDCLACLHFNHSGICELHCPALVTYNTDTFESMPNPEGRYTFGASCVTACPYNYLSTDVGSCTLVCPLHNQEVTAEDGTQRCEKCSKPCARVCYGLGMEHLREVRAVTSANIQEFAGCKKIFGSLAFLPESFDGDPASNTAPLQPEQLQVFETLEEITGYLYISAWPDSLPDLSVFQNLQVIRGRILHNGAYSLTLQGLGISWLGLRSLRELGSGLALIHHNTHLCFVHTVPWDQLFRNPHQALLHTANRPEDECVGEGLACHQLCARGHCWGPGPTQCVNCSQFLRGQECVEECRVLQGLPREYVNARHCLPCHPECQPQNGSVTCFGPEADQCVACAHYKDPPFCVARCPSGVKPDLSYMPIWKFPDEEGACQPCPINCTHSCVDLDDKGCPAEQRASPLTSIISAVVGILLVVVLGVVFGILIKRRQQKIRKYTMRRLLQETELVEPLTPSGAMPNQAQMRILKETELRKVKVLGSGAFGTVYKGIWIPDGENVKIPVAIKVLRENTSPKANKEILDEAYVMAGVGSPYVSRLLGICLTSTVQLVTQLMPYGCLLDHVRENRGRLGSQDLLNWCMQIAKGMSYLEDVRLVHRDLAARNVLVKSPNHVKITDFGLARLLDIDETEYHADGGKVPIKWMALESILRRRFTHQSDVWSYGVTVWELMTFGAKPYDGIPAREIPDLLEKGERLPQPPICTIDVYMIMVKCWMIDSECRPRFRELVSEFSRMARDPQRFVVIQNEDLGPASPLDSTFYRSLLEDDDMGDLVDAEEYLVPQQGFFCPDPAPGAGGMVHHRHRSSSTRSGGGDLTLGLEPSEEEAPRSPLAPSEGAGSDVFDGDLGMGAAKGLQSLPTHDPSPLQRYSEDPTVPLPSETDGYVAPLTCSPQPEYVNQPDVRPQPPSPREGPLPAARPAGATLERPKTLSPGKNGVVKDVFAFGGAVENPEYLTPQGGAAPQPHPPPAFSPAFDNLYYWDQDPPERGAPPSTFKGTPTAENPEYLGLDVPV

By IC50 is commonly meant the point on the concentration scale where inhibition reaches its midpoint. In general, inhibition refers to the share of the control response that was lost under treatment. On to `O=C(Oc1ccc2cc(OC(=O)c3cc(O)c(O)c(O)c3)ccc2c1)c1cc(O)c(O)c(O)c1`, for which the 50% inhibitory concentration (IC50) with SK-BR-3 turned out to be 5 µM. The inhibition result in assay [1] was “inactive”.
In turn, `O=C(Oc1ccccc1OC(=O)c1cc(O)c(O)c(O)c1)c1cc(O)c(O)c(O)c1` yielded a half-inhibitory concentration (IC50) in the assay on SK-BR-3 of 125 µM.
The compound `O=C(Oc1cccc2cccc(OC(=O)c3cc(O)c(O)c(O)c3)c12)c1cc(O)c(O)c(O)c1` yielded an IC50 with SK-BR-3 of 78 µM. Further, in assay [2], the inhibition result is “inactive”.
`O=C(Oc1cc2c(c(OC(=O)c3cc(O)c(O)c(O)c3)c1)CCCC2)c1cc(O)c(O)c(O)c1` had an IC50 in the assay with SK-BR-3 of 31 µM. Further, the inhibition entry in [3] is “inactive”.
On to `O=C(Oc1cccc(OC(=O)c2cc(O)c(O)c(O)c2)c1)c1cc(O)c(O)c(O)c1`, for which the inhibition result in [4] was “inactive”. The IC50 in the assay on SK-BR-3 is 42 µM.
With `Cc1cc(OC(=O)c2cc(O)c(O)c(O)c2)ccc1OC(=O)c1cc(O)c(O)c(O)c1`, the inhibition entry in assay [5] was “inactive”. This compound showed a concentration for half-maximal inhibition (IC50) in the assay on SK-BR-3 of 23 µM.
In the assay on SK-BR-3, `O=C(Oc1ccc(OC(=O)c2cc(O)c(O)c(O)c2)cc1)c1cc(O)c(O)c(O)c1` showed a half-maximal inhibitory concentration (IC50) of 25 µM. The inhibition entry in [6] is “inactive”.
In the assay on SK-BR-3, `O=C(O[C@@H]1CCCC[C@H]1OC(=O)c1cc(O)c(O)c(O)c1)c1cc(O)c(O)c(O)c1` (relative stereo) had an IC50 above 150 µM.
`O=C(Oc1ccc(OC(=O)c2cc(O)c(O)c(O)c2)c(-c2ccccc2)c1)c1cc(O)c(O)c(O)c1` had a 50% inhibitory concentration (IC50) in the assay with SK-BR-3 of 17 µM. Besides, in [7], the inhibition entry was “inactive”.
In the assay with SK-BR-3, `O=C(Oc1cc(OC(=O)c2cc(O)c(O)c(O)c2)c2ccccc2c1)c1cc(O)c(O)c(O)c1` displayed a half-inhibitory concentration (IC50) of 21 µM.
In turn, `O=C(Oc1cccc2c(OC(=O)c3cc(O)c(O)c(O)c3)cccc12)c1cc(O)c(O)c(O)c1` had a half-maximal inhibitory concentration (IC50) in the assay with SK-BR-3 of 26 µM. In addition, the inhibition in assay [8] was determined as 30%.
Regarding `O=C(Oc1ccc(OC(=O)c2cc(O)c(O)c(O)c2)c2ccccc12)c1cc(O)c(O)c(O)c1`, half-maximal inhibition in the assay on SK-BR-3 (IC50) was put at 29 µM.
In turn, `O=C(O[C@H]1CC[C@@H](OC(=O)c2cc(O)c(O)c(O)c2)c2ccccc21)c1cc(O)c(O)c(O)c1` gave an IC50 with SK-BR-3 of 22 µM. In addition, the inhibition result in assay [9] is “inactive”.
For the compound `O=C(OCCOC(=O)c1cc(O)c(O)c(O)c1)c1cc(O)c(O)c(O)c1`, the half-maximal inhibitory concentration (IC50) in the assay on SK-BR-3 was above 150 µM.
As for `O=C(O[C@H]1CC[C@H](OC(=O)c2cc(O)c(O)c(O)c2)c2ccccc21)c1cc(O)c(O)c(O)c1`, the inhibition in [4] came to 41%. Moreover, it took 42 µM to reach half-maximal inhibition in the assay with SK-BR-3 (IC50).
For `O=C(Oc1ccc2ccccc2c1OC(=O)c1cc(O)c(O)c(O)c1)c1cc(O)c(O)c(O)c1`, the IC50 with SK-BR-3 came to 74 µM. This lies in the double-digit micromolar range.
Take `O=C(O[C@H]1CCCC[C@H]1OC(=O)c1cc(O)c(O)c(O)c1)c1cc(O)c(O)c(O)c1`: the IC50 with SK-BR-3 was above 150 µM.
`O=C(O[C@@H]1Cc2c(O)cc(O)cc2O[C@@H]1c1cc(O)c(O)c(O)c1)c1cc(O)c(O)c(O)c1` [EPIGALOCATECHIN GALLATE] returned an inhibition in assay [10] of 18%. 149 µM corresponded to half-maximal inhibition in the assay with SK-BR-3 (IC50).
In turn, `O=C(Oc1ccc2ccc(OC(=O)c3cc(O)c(O)c(O)c3)cc2c1)c1cc(O)c(O)c(O)c1` showed an IC50 in the assay with SK-BR-3 of 26 µM. The inhibition result in [8] is “inactive”.
In the case of `COC(=O)c1cc(OC(=O)c2cc(O)c(O)c(O)c2)ccc1OC(=O)c1cc(O)c(O)c(O)c1`, in assay [11], the inhibition was 43%. In addition, in the assay on SK-BR-3, the half-maximal inhibitory concentration (IC50) stood at 36 µM.
In the case of `O=C(Oc1ccc(OC(=O)c2cc(O)c(O)c(O)c2)c2c1CCCC2)c1cc(O)c(O)c(O)c1`, the inhibition entry in assay [12] is “inactive”. This compound yielded a concentration for half-maximal inhibition (IC50) in the assay on SK-BR-3 of 41 µM.
As for `O=C(Oc1ccc2c(OC(=O)c3cc(O)c(O)c(O)c3)cccc2c1)c1cc(O)c(O)c(O)c1`, the half-maximal inhibitory concentration (IC50) in the assay with SK-BR-3 turned out to be 39 µM. Also, the inhibition result in assay [13] is “inactive”.
Consider `O=C(Oc1cc2ccccc2cc1OC(=O)c1cc(O)c(O)c(O)c1)c1cc(O)c(O)c(O)c1`, for which, in assay [14], the inhibition worked out at 31%. For the same compound, the IC50 in the assay on SK-BR-3 was found to be 76 µM.
In the assay with SK-BR-3, `COc1cc(OC(=O)c2cc(O)c(O)c(O)c2)ccc1OC(=O)c1cc(O)c(O)c(O)c1` returned an IC50 of 8 µM. Also, the inhibition result in assay [15] is “inactive”.
In the assay with SK-BR-3, `O=C(Oc1ccc2cccc(OC(=O)c3cc(O)c(O)c(O)c3)c2c1)c1cc(O)c(O)c(O)c1` registered an IC50 of 47 µM. Besides, in assay [16], the inhibition result is “inactive”.
In the assay on SK-BR-3, `COC(=O)c1cc(OC(=O)c2cc(O)c(O)c(O)c2)c2ccccc2c1OC(=O)c1cc(O)c(O)c(O)c1` registered an IC50 of 28 µM. In assay [17], the inhibition result is “inactive”.
